Test results published in ChEMBL document CHEMBL1667760, “Synthesis and biological evaluation of 3,5-diaryl isoxazoline/isoxazole linked 2,3-dihydroquinazolinone hybrids as anticancer agents” (2011).
Activity calls are given as the source filed them. The calls are words filed in the database; no cut-off is given here.

What was measured:
MCF7 [1] = experiment: Reduction of CDK1 expression in human MCF7 cells at 5 uM after 24 hrs by Western blotting; assay type: functional, cell-based
Method in brief: (§1)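 MCF-7 cells, kept in DMEM with 10% fetal calf serum at 37 °C under 5% CO2, treated 24 h. Lysis in ice-cold RIPA with protease inhibitors; Bradford quantitation; 30 µg protein per lane on 12% SDS-PAGE, then PVDF. Primary antibodies (1:500) at 4 °C overnight; HRP secondary (1:2000); chemiluminescence detection; β-actin loading control.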

EKVX = experiment: Cytotoxicity against human EKVX cells after 48 hrs by sulforhodamine B assay; assay type: functional
Method in brief: (§2)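 Run by the NCI 60 human tumour cell line screen. A one-dose pre-test across sixty lines came first. The main test then used a 5-log dose range (10^-4–10^-8 M). Values derived per cell line were GI50 (log molar concentration for 50% net growth inhibition), TGI (total growth inhibition) and LC50 (50% net cell death).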

SNB-19 = experiment: Cytotoxicity against human SNB19 cells after 48 hrs by sulforhodamine B assay; assay type: functional; details: SNB-19, 48 h
Method in brief: (§3)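 NCI 60-cell-line panel screen of human tumor lines: a one-dose pre-test, then the main test over a 5-log range (10^-4–10^-8 M). GI50, TGI and LC50 are reported as log molar concentrations for 50% net growth inhibition, total growth inhibition and 50% net cell death. Mean graph midpoints are also calculated.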

HCT-15 = experiment: Cytotoxicity against human HCT15 cells after 48 hrs by sulforhodamine B assay; assay type: functional; details: HCT-15, 48 h
Method in brief: (§4)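 Run by the NCI 60-cell-line screen. A one-dose pre-test was done first, followed by the main test over a 5-log dose range (10^-4 to 10^-8 M). Results are reported as log molar GI50 (50% net growth inhibition), TGI (total growth inhibition) and LC50 (50% net cell death), with mean-graph midpoints across all lines.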

SK-OV-3 = experiment: Cytotoxicity against human SKOV3 cells after 48 hrs by sulforhodamine B assay; assay type: functional; details: SK-OV-3, 48 h; method in brief: as §4
COLO 205 = experiment: Cytotoxicity against human COLO205 cells after 48 hrs by sulforhodamine B assay; assay type: functional; details: COLO 205, 48 h; method in brief: as §4
SNB-75 = experiment: Cytotoxicity against human SNB75 cells after 48 hrs by sulforhodamine B assay; assay type: functional; details: SNB-75, 48 h; method in brief: as §3
NCI/ADR-RES = experiment: Cytotoxicity against human NCI/ADR-RES cells after 48 hrs by sulforhodamine B assay; assay type: functional; method in brief: as §4
CAKI-1 = experiment: Cytotoxicity against human Caki1 cells after 48 hrs by sulforhodamine B assay; assay type: functional; details: CAKI-1, 48 h; method in brief: as §4
MCF7 [2] = experiment: Induction of apoptosis in human MCF7 cells assessed as increase of cleaved PARP level at 5 uM after 24 hrs by Western blotting; assay type: functional, cell-based; method in brief: as §1
HL-60(TB) = experiment: Cytotoxicity against human HL-60(TB) cells after 48 hrs by sulforhodamine B assay; assay type: functional; details: HL-60, 48 h; method in brief: as §2
MCF7 [3] = experiment: Cytotoxicity against human MCF7 cells at 5 uM after 24 hrs by MTT assay
MCF7 [4] = experiment: Cell cycle arrest in human MCF7 cells assessed as accumulation at S phase at 5 uM after 24 hrs using propidium iodide staining by flow cytometry relative to control; assay type: functional
Method in brief: (§5)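 MCF-7 cells were seeded at 5×10^5 per 60 mm dish and grown 24 h. They were then exposed to 5 uM compound for a further 24 h, with untreated control cells alongside. Cells were trypsinised, fixed in ice-cold 70% ethanol (4 °C, 30 min), treated with 1 mg/ml RNase A (37 °C, 30 min) and stained with propidium iodide/citrate/Triton solution. DNA content was read by flow cytometry on 20,000 events.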

OVCAR-4 = experiment: Cytotoxicity against human OVCAR4 cells after 48 hrs by sulforhodamine B assay; assay type: functional; details: OVCAR-4, 48 h; method in brief: as §4
786-0 = experiment: Cytotoxicity against human 786-0 cells after 48 hrs by sulforhodamine B assay; assay type: functional; details: 786-0, 48 h; method in brief: as §4
OVCAR-5 = experiment: Cytotoxicity against human OVCAR5 cells after 48 hrs by sulforhodamine B assay; assay type: functional; details: OVCAR-5, 48 h; method in brief: as §4
SR = experiment: Cytotoxicity against human SR cells after 48 hrs by sulforhodamine B assay; assay type: functional; method in brief: as §3
NCI-H226 = experiment: Cytotoxicity against human NCI-H226 cells after 48 hrs by sulforhodamine B assay; assay type: functional; details: NCI-H226, 48 h; method in brief: as §4
MDA-MB-435 = experiment: Cytotoxicity against human MDA-MB-435 cells after 48 hrs by sulforhodamine B assay; assay type: functional; details: MDA-MB-435, 48 h; method in brief: as §4
MCF7 [5] = experiment: Induction of apoptosis in human MCF7 cells assessed as nuclear fragmentation at 5 uM after 48 hrs by DAPI staining; assay type: functional, cell-based
Method in brief: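 MCF-7 cells grown on glass coverslips and incubated 48 h with or without compound. Fixed in 3% paraformaldehyde/0.02% glutaraldehyde in PBS, stained with DAPI, and nuclear morphology examined by fluorescence microscopy.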

SK-MEL-5 = experiment: Cytotoxicity against human SK-MEL-5 cells after 48 hrs by sulforhodamine B assay; assay type: functional; details: SK-MEL-5, 48 h; method in brief: as §4
MCF7 [6] = experiment: Reduction of cyclin A expression in human MCF7 cells at 5 uM after 24 hrs by Western blotting; assay type: functional, cell-based; method in brief: as §1
MDA-MB-231 = experiment: Cytotoxicity against human MDA-MB-231 cells after 48 hrs by sulforhodamine B assay; assay type: functional; details: MDA-MB-231, 48 h; method in brief: as §4
Malme-3M = experiment: Cytotoxicity against human MALME-3M cells after 48 hrs by sulforhodamine B assay; assay type: functional; method in brief: as §2
SF-539 = experiment: Cytotoxicity against human SF539 cells after 48 hrs by sulforhodamine B assay; assay type: functional; details: SF-539, 48 h; method in brief: as §4
MCF7 [7] = experiment: Cell cycle arrest in human MCF7 cells assessed as accumulation at G2/M phase at 5 uM after 24 hrs using propidium iodide staining by flow cytometry relative to control; assay type: functional; method in brief: as §5
[8] = read-out: pLC50 (the source's name) (converted)

COc1cc(C2NC(=O)c3ccccc3N2)ccc1OCCCCCOc1c(OC)cc(C2=NOC(c3cc(OC)c(OC)c(OC)c3)C2)cc1OC (configuration not stated)
Activity (MCF7 [1]): Active
CC50 (EKVX; [8]): > 100 µM
TGI (EKVX; read-out: pTGI): > 100 µM
GI50 (SNB-19): 16.6 µM
CC50 (SNB-19; [8]): > 100 µM
TGI (SNB-19; read-out: pTGI): > 100 µM
GI50 (HCT-15): 0.708 µM
CC50 (HCT-15; [8]): > 100 µM
TGI (HCT-15; read-out: pTGI): > 100 µM
GI50 (SK-OV-3): 25.1 µM
CC50 (SK-OV-3; [8]): > 100 µM
TGI (SK-OV-3; read-out: pTGI): > 100 µM
GI50 (COLO 205): 34.7 µM
CC50 (COLO 205; [8]): > 100 µM
TGI (COLO 205; read-out: pTGI): > 100 µM
GI50 (SNB-75): 11.2 µM
CC50 (SNB-75; [8]): > 100 µM
TGI (SNB-75; read-out: pTGI): > 100 µM
GI50 (NCI/ADR-RES): 15.1 µM
CC50 (NCI/ADR-RES; [8]): > 100 µM
TGI (NCI/ADR-RES; read-out: pTGI): > 100 µM
GI50 (CAKI-1): > 100 µM
CC50 (CAKI-1; [8]): > 100 µM
TGI (CAKI-1; read-out: pTGI): > 100 µM
Activity (MCF7 [2]): Active
GI50 (HL-60(TB)): 11.2 µM
CC50 (HL-60(TB); [8]): > 100 µM
TGI (HL-60(TB); read-out: pTGI): > 100 µM
Activity (MCF7 [3]): Active
Activity (MCF7 [4]): 22.38%
GI50 (OVCAR-4): 0.355 µM
CC50 (OVCAR-4; [8]): > 100 µM
TGI (OVCAR-4; read-out: pTGI): > 100 µM
GI50 (786-0): 23.4 µM
CC50 (786-0; [8]): > 100 µM
TGI (786-0; read-out: pTGI (converted)): 61.7 µM
GI50 (OVCAR-5): 36.3 µM
CC50 (OVCAR-5; [8]): > 100 µM
TGI (OVCAR-5; read-out: pTGI): > 100 µM
GI50 (SR): 0.955 µM
CC50 (SR; [8]): > 100 µM
TGI (SR; read-out: pTGI): > 100 µM
GI50 (NCI-H226): 3.39 µM
CC50 (NCI-H226; [8]): > 100 µM
TGI (NCI-H226; read-out: pTGI): > 100 µM
GI50 (MDA-MB-435): 0.417 µM
CC50 (MDA-MB-435; [8]): > 100 µM
TGI (MDA-MB-435; read-out: pTGI): > 100 µM
inhibition (MCF7 [5]): Active
GI50 (SK-MEL-5): 0.112 µM
CC50 (SK-MEL-5; [8]): 0.933 µM
TGI (SK-MEL-5; read-out: pTGI (converted)): 0.324 µM
Activity (MCF7 [6]): Active
GI50 (MDA-MB-231): 14.8 µM
CC50 (MDA-MB-231; [8]): > 100 µM
TGI (MDA-MB-231; read-out: pTGI): > 100 µM
CC50 (Malme-3M; [8]): > 100 µM
TGI (Malme-3M; read-out: pTGI): > 100 µM
GI50 (SF-539): 17.8 µM
CC50 (SF-539; [8]): > 100 µM
TGI (SF-539; read-out: pTGI (converted)): 89.1 µM
Activity (MCF7 [7]): 43.9%
